# B1: Osa-1-4 twister ribozyme (parent)
# chain: CCGCCUAACACUGCCAAUGCCGGUCCCAAGCCCGGAUAAAAGUGGAGGGGGCGG
# Variants of: B1
# Assay: self-cleavage, relative activity (ratio to wild type); higher = more cleavage; co-transcriptional
# Summary of the method: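 A DNA template for a 54-nucleotide Oryza sativa twister ribozyme was synthesised with 97 % wild-type base and 1 % of each other base at the 48 positions downstream of the cleavage site. It was transcribed in vitro for 2 h at 37 °C, allowing co-transcriptional self-cleavage, then reverse-transcribed with a template-switching oligonucleotide, PCR-amplified and deep-sequenced. Cleavage status was scored from reads with or without upstream sequence. Relative activity is fraction cleaved normalised to wild type.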
row,Variant,self-cleavage
1,C32U G45U,0.04
2,C32U G45C,0.03
3,C32U G45A,0.08
4,C33G G49U,0.02
5,C33G G49C,0.03
6,C33G G49A,0.05
7,C32U G23A,0.85
8,C32U G23C,0.03
9,C32U G23U,0.12
10,C32G G23A,0.27
11,C32G G23C,0.08
12,C32G G23U,0.29
13,C33U G44A,0.5
14,C33U G44C,0.29
15,C33U G13C,0.02
16,C33U G13A,0.04
17,C33U G13U,0.03
18,C33A U24C,0.05
19,C33A U24G,0.02
20,C33A U24A,0.05
21,C33G G22C,0.62
22,C33G G22A,0.16
23,C33G G22U,0.87
24,C32U C33U,0.06

row,Variant,self-cleavage
1,C32U C33G,0.02
2,C32U C33A,0.04
3,C32G G54A,0.15
4,C32G G54U,0.25
5,C32G G54C,0.09
6,C32G,0.18
7,C32U,0.24
8,C33A C9G,0.08
9,C33A C9A,0.05
10,C33A C9U,0.07
11,C33A G13U,0.02
12,C33A G13A,0.02
13,C33A G13C,0.01
14,C33G C9A,0.02
15,C33G C9U,0.04
16,C33G C9G,0.07
17,C33G G51A,0.06
18,C33G G51U,0.05
19,C33G G51C,0.06
20,C33A G23C,0.02
21,C33A G23A,0.06
22,C33A G23U,0.04
23,C32G G44U,0.08
24,C32G G44A,0.11

row,Variant,self-cleavage
1,C32G G44C,0.07
2,C33A G51C,0.05
3,C33A G51U,0.05
4,C33A G51A,0.06
5,C32U G22U,0.07
6,C32U G22A,0.09
7,C32U G22C,0.04
8,C33A G19A,0.07
9,C33A G19U,0.04
10,C33A G19C,0.03
11,C33U G30A,0.04
12,C33U G30U,0.03
13,C33U G30C,0.04
14,C33G G48U,0.02
15,C33G G48A,0.02
16,C33G G48C,0.03
17,C32G G49U,0.05
18,C32G G49C,0.04
19,C32G G49A,0.05
20,C33A G45A,0.06
21,C33A G45C,0.04
22,C33A G45U,0.04
23,C33G G44A,0.05
24,C33G G44U,0.05

row,Variant,self-cleavage
1,C33G G44C,0.05
2,C32G G19C,0.03
3,C32G G19U,0.07
4,C32G G19A,0.12
5,C33A U18G,0.17
6,C33A U18A,0.15
7,C33A U18C,0.12
8,C32U G50C,0.09
9,C32U G50U,0.11
10,C32U G50A,0.1
11,C33U C9A,0.2
12,C33U C9U,0.39
13,C33U C9G,0.3
14,C32G U37G,0.19
15,C32G U37C,0.14
16,C32G U37A,0.16
17,C32G G45U,0.04
18,C32G G45C,0.03
19,C32G G45A,0.05
20,C32G G50A,0.1
21,C32G G50U,0.11
22,C32G G50C,0.09
23,C32G U18C,0.15
24,C32G U18A,0.14

row,Variant,self-cleavage
1,C32G U18G,0.14
2,C32U G49C,0.03
3,C32U G49A,0.05
4,C32U G49U,0.05
5,C32U U24G,0.01
6,C32U U24C,0.06
7,C32U U24A,0.06
8,C32G G42C,0.08
9,C32G G42A,0.09
10,C32G G42U,0.04
11,C32G G48C,0.04
12,C32G G48A,0.05
13,C32G G48U,0.03
14,C33U G22C,0.45
15,C33U G22U,1
16,C33U G22A,1.08
17,C32G G53C,0.06
18,C32G G53A,0.1
19,C32G G53U,0.07
20,C33A U12G,0.06
21,C33A U12A,0.06
22,C33A U12C,0.06
23,C33A G50A,0.1
24,C33A G50U,0.1

row,Variant,self-cleavage
1,C33A G50C,0.08
2,C32U G51A,0.07
3,C32U G51U,0.05
4,C32U G51C,0.05
5,C32U G34C,0.07
6,C32U G34U,0.08
7,C32U G34A,0.09
8,C32U G48A,0.03
9,C32U G48C,0.03
10,C32U G48U,0.03
11,C33A G44C,0.09
12,C33A G44A,0.08
13,C33A G44U,0.1
14,C33A C52A,0.11
15,C33A C52G,0.17
16,C33A C52U,0.28
17,C32G C33G,0.05
18,C32G C33A,0.07
19,C32G C33U,0.07
20,C33A G22U,0.93
21,C33A G22C,0.22
22,C33A G22A,0.87
23,C32U U18A,0.16
24,C32U U18G,0.22

row,Variant,self-cleavage
1,C32U U18C,0.18
2,C33U G42C,0.08
3,C33U G42U,0.07
4,C33U G42A,0.14
5,C32U G44U,0.07
6,C32U G44C,0.09
7,C32U G44A,0.08
8,C33A U37A,0.34
9,C33A U37G,0.29
10,C33A U37C,0.14
11,C33A G30U,0.02
12,C33A G30A,0.02
13,C33A G30C,0.02
14,C33G G23C,0.03
15,C33G G23U,0.03
16,C33G G23A,0.05
17,C33G U37C,0.05
18,C33G U37A,0.08
19,C33G U37G,0.08
20,C33G G42U,0.02
21,C33G G42A,0.05
22,C33G G42C,0.05
23,C32G C52U,0.2
24,C32G C52A,0.12

row,Variant,self-cleavage
1,C32G C52G,0.16
2,C33U G19C,0.02
3,C33U G19A,0.17
4,C33U G19U,0.06
5,C33A G47A,0.04
6,C33A G47C,0.04
7,C33A G47U,0.04
8,C32A U43G,0.05
9,C32A U43C,0.06
10,C32A U43A,0.07
11,C33G G53C,0.03
12,C33G G53U,0.04
13,C33G G53A,0.08
14,C32U U12C,0.08
15,C32U U12G,0.09
16,C32U U12A,0.1
17,C33G G34A,0.06
18,C33G G34U,0.05
19,C33G G34C,0.05
20,C33A U43G,0.08
21,C33A U43A,0.08
22,C33A U43C,0.06
23,C32U U43G,0.09
24,C32U U43C,0.06

row,Variant,self-cleavage
1,C32U U43A,0.09
2,C32G U43G,0.11
3,C32G U43C,0.09
4,C32G U43A,0.1
5,C33G G50U,0.09
6,C33G G50C,0.05
7,C33G G50A,0.06
8,C32U G54A,0.1
9,C32U G54C,0.09
10,C32U G54U,0.26
11,C32G G34A,0.09
12,C32G G34U,0.08
13,C32G G34C,0.06
14,C33G G19U,0.03
15,C33G G19C,0.02
16,C33G G19A,0.05
17,C33A G53C,0.04
18,C33A G53A,0.08
19,C33A G53U,0.06
20,C32G G35A,0.09
21,C32G G35C,0.07
22,C32G G35U,0.08
23,C33U G35A,0.49
24,C33U G35U,0.11

row,Variant,self-cleavage
1,C33U G35C,0.08
2,C33A G34A,0.08
3,C33A G34U,0.06
4,C33A G34C,0.05
5,C32U G13C,0.01
6,C32U G13U,0.01
7,C32U G13A,0.03
8,C32G G22U,0.07
9,C32G G22A,0.1
10,C32G G22C,0.04
11,C32G G47A,0.09
12,C32G G47U,0.04
13,C32G G47C,0.04
14,C32U G35U,0.06
15,C32U G35C,0.06
16,C32U G35A,0.08
17,C33G G13U,0.01
18,C33G G13A,0.03
19,C33G G13C,0.01
20,C32U C52A,0.13
21,C32U C52G,0.15
22,C32U C52U,0.2
23,C32G G13U,0.01
24,C32G G13C,0.02

row,Variant,self-cleavage
1,C32G G13A,0.04
2,C32U U37A,0.21
3,C32U U37G,0.26
4,C32U U37C,0.16
5,C32U G30A,0.02
6,C32U G30U,0.02
7,C32U G30C,0.02
8,C33G G45U,0.02
9,C33G G45C,0.02
10,C33G G45A,0.04
11,C33A G42C,0.06
12,C33A G42A,0.06
13,C33A G42U,0.03
14,C33U C52G,0.88
15,C33U C52A,0.84
16,C33U C52U,0.99
17,C33G G47C,0.03
18,C33G G47A,0.03
19,C33G G47U,0.02
20,C33A G49A,0.05
21,C33A G49C,0.04
22,C33A G49U,0.04
23,C32G G51C,0.05
24,C32G G51A,0.09

row,Variant,self-cleavage
1,C32G G51U,0.07
2,C33A G48C,0.05
3,C33A G48U,0.04
4,C33A G48A,0.04
5,C33G G54A,0.08
6,C33G G54U,0.1
7,C33G G54C,0.03
8,C32U G42A,0.08
9,C32U G42U,0.03
10,C32U G42C,0.07
11,C33G C52A,0.08
12,C33G C52U,0.05
13,C33G C52G,0.26
14,C33U G23A,0.09
15,C33U G23U,0.04
16,C33U G23C,0.04
17,C32G C9U,0.04
18,C32G C9G,0.11
19,C32G C9A,0.03
20,C32U G19C,0.03
21,C32U G19U,0.05
22,C32U G19A,0.1
23,C32U C9A,0.02
24,C32U C9G,0.09

row,Variant,self-cleavage
1,C32U C9U,0.05
2,C33G G30C,0.02
3,C33G G30U,0.02
4,C33G G30A,0.02
5,C33A,0.28
6,C33G,0.06
7,C33U,0.88
8,C33G U24C,0.04
9,C33G U24A,0.04
10,C33G U24G,0.01
11,C32G G30A,0.03
12,C32G G30C,0.02
13,C32G G30U,0.02
14,C33G U43A,0.06
15,C33G U43C,0.03
16,C33G U43G,0.06
17,C32G U24A,0.06
18,C32G U24C,0.05
19,C32G U24G,0.02
20,C33G G35A,0.05
21,C33G G35C,0.03
22,C33G G35U,0.04
23,C33U G34C,0.21
24,C33U G34U,0.13

row,Variant,self-cleavage
1,C33U G34A,0.22
2,C33A G54A,0.11
3,C33A G54C,0.07
4,C33A G54U,0.24
5,C33A G35A,0.07
6,C33A G35C,0.04
7,C33A G35U,0.07
8,C33G U12A,0.05
9,C33G U12G,0.07
10,C33G U12C,0.03
11,C32G U12A,0.12
12,C32G U12C,0.08
13,C32G U12G,0.06
14,C32U G53C,0.05
15,C32U G53U,0.09
16,C32U G53A,0.09
17,C32U G47U,0.06
18,C32U G47A,0.06
19,C32U G47C,0.04
20,C33G U18A,0.07
21,C33G U18G,0.08
22,C33G U18C,0.08

# Reference: the RNAGym collection of RNA variant scans (doi:10.1002/anie.201605470)
